According to ChEMBL document CHEMBL1155439, “Transient receptor potential ankyrin 1 (TRPA1) channel as emerging target for novel analgesics and anti-inflammatory agents” (J Med Chem, 2010):

Tests used:
[1] = target: T1, Transient receptor potential cation channel subfamily A member 1 (Homo sapiens, UniProt O75762); test: Activation of TRPA1 channel
Summary of the method: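 Cell lines transfected with TRPA1 and loaded with a calcium-sensitive dye, read on FLIPR. Calcium influx is counted as the change in fluorescence above background. Each material was tested by preincubation or by direct addition. Calcium counts are expressed as a percentage of the control calcium count.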

[2] = target: T1, Transient receptor potential cation channel subfamily A member 1; test: Agonist activity at human TRPA1 channel expressed in CHO cells assessed as increase in intracellular calcium levels; assay type: functional, cell-based
[3] = target: Transient receptor potential cation channel subfamily A member 1 (Mus musculus, UniProt Q8BLA8); test: Agonist activity at mouse TRPA1 channel expressed in CHO cells assessed as increase in intracellular calcium influx; assay type: functional, cell-based
Sequence of Transient receptor potential cation channel subfamily A member 1 (Mus musculus, UniProt Q8BLA8) (Q8BLA8 whole entry): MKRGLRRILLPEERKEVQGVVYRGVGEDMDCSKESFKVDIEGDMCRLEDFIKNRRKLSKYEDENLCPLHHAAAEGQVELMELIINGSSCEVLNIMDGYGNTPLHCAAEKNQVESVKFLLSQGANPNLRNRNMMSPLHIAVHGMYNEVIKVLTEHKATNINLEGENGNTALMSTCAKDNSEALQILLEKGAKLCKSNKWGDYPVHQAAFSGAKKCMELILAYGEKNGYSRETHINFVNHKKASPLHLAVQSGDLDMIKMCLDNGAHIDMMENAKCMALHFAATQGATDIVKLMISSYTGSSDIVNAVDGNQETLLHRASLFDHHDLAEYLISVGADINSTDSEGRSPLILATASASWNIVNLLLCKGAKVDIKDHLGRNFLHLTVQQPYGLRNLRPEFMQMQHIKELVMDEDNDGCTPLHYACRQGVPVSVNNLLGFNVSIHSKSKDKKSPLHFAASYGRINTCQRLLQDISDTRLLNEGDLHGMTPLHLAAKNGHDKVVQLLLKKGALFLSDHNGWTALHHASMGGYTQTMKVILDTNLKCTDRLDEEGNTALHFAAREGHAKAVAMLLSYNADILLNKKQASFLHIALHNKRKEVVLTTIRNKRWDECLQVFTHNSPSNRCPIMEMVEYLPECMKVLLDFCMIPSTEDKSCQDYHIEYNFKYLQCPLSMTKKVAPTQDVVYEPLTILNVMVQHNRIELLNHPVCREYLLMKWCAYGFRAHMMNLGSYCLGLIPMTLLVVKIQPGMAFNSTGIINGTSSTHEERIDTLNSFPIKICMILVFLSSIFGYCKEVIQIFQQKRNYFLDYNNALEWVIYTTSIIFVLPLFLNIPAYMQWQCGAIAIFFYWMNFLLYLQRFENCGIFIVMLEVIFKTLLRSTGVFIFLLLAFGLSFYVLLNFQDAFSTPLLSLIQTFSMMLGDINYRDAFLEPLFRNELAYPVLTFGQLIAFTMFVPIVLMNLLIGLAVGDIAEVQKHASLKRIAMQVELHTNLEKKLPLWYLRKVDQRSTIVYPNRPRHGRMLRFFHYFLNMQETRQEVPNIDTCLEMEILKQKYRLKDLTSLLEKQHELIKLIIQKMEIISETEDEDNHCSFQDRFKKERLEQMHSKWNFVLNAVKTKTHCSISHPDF

[4] = target: T1, Transient receptor potential cation channel subfamily A member 1; test: Antagonist activity at TRPA1 channel at 1 uM; assay type: functional
[5] = target: T1, Transient receptor potential cation channel subfamily A member 1; test: Antagonist activity at TRPA1 channel at 10 uM; assay type: functional
[6] = target: T1, Transient receptor potential cation channel subfamily A member 1; test: Antagonist activity at human TRPA1 channel assessed as inhibition of allyl isothiocyanate-induced intracellular calcium influx; assay type: functional, cell-based
[7] = target: T1, Transient receptor potential cation channel subfamily A member 1; test: Agonist activity at human TRPA1 channel expressed in HEK293 cells assessed as increase in membrane currents; assay type: functional, cell-based
[8] = target: T1, Transient receptor potential cation channel subfamily A member 1; test: Agonist activity at human TRPA1 channel expressed in HEK293 cells assessed as increase in intracellular calcium influx; assay type: functional, cell-based
[9] = target: Transient receptor potential cation channel subfamily M member 8 (Homo sapiens, UniProt Q7Z2W7); test: Activation of TRPM8 channel
Sequence of Transient receptor potential cation channel subfamily M member 8 (Q7Z2W7 whole entry): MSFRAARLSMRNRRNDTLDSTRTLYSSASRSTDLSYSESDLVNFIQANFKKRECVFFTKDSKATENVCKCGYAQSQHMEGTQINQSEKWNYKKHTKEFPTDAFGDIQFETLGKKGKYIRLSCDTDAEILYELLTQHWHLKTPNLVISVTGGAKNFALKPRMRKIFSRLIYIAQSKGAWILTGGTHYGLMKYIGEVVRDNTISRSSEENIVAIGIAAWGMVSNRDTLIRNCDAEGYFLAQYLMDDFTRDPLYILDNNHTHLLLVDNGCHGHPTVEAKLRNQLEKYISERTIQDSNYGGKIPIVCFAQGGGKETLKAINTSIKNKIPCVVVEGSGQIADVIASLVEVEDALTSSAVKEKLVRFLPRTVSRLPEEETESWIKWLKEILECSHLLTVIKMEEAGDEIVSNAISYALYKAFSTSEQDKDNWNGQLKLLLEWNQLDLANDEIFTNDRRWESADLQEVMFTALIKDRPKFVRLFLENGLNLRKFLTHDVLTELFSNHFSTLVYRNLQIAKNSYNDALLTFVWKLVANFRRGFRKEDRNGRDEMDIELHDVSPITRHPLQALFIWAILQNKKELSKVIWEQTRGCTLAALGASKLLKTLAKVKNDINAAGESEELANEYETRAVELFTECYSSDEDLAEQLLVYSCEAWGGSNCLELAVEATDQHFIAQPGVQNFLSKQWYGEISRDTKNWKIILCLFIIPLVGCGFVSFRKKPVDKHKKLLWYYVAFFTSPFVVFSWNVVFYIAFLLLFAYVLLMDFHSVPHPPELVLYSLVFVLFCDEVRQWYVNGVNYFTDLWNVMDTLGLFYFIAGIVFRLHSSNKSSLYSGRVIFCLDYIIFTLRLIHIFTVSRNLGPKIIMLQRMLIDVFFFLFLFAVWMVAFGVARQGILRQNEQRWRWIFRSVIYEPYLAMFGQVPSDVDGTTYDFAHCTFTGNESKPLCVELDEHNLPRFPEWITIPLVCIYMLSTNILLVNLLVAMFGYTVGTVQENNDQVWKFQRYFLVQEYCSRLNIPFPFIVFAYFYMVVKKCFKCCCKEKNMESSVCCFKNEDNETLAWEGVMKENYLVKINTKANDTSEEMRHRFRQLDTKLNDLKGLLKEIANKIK

[10] = target: Transient receptor potential cation channel subfamily A member 1 (Rattus norvegicus, UniProt Q6RI86); test: Agonist activity at rat TRPA1 channel expressed in HEK293 cells assessed as increase in intracellular calcium influx; assay type: functional, cell-based
Sequence of Transient receptor potential cation channel subfamily A member 1 (Rattus norvegicus, UniProt Q6RI86) (Q6RI86 whole entry): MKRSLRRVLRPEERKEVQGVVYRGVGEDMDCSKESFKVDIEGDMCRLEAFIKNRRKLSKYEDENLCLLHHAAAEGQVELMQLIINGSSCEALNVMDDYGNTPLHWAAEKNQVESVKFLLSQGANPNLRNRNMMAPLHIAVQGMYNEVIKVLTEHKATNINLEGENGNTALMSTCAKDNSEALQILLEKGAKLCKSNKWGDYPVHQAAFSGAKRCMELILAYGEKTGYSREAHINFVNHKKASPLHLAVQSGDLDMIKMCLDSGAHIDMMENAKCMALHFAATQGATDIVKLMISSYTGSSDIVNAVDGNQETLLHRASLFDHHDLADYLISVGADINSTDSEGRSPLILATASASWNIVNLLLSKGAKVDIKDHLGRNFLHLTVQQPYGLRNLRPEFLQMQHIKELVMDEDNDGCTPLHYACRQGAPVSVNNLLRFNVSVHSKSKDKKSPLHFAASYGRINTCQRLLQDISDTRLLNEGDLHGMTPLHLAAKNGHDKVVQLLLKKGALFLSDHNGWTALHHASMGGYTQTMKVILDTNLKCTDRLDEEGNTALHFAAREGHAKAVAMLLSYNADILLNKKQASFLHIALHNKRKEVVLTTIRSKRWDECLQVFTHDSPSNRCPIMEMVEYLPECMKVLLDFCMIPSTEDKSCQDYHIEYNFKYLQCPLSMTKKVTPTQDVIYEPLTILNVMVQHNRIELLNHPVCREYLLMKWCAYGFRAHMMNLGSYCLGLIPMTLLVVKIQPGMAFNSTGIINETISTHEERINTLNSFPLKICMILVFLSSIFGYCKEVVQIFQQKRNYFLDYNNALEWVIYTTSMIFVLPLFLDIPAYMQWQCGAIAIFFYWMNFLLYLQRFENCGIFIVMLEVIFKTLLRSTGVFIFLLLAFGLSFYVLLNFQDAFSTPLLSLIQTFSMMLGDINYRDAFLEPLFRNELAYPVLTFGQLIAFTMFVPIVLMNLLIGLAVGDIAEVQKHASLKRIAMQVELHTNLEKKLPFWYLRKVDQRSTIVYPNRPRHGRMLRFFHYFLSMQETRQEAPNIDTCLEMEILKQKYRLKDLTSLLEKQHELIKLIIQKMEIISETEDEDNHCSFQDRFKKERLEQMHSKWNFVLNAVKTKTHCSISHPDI

[11] = target: T1, Transient receptor potential cation channel subfamily A member 1; test: Antagonist activity at TRPA1 channel; assay type: functional
[12] = target: T1, Transient receptor potential cation channel subfamily A member 1; test: Antagonist activity at human TRPA1 channel expressed in CHO cells assessed as inhibition of cinnamaldehyde-induced intracellular calcium influx; assay type: functional, cell-based

T1 sequence (O75762 whole entry): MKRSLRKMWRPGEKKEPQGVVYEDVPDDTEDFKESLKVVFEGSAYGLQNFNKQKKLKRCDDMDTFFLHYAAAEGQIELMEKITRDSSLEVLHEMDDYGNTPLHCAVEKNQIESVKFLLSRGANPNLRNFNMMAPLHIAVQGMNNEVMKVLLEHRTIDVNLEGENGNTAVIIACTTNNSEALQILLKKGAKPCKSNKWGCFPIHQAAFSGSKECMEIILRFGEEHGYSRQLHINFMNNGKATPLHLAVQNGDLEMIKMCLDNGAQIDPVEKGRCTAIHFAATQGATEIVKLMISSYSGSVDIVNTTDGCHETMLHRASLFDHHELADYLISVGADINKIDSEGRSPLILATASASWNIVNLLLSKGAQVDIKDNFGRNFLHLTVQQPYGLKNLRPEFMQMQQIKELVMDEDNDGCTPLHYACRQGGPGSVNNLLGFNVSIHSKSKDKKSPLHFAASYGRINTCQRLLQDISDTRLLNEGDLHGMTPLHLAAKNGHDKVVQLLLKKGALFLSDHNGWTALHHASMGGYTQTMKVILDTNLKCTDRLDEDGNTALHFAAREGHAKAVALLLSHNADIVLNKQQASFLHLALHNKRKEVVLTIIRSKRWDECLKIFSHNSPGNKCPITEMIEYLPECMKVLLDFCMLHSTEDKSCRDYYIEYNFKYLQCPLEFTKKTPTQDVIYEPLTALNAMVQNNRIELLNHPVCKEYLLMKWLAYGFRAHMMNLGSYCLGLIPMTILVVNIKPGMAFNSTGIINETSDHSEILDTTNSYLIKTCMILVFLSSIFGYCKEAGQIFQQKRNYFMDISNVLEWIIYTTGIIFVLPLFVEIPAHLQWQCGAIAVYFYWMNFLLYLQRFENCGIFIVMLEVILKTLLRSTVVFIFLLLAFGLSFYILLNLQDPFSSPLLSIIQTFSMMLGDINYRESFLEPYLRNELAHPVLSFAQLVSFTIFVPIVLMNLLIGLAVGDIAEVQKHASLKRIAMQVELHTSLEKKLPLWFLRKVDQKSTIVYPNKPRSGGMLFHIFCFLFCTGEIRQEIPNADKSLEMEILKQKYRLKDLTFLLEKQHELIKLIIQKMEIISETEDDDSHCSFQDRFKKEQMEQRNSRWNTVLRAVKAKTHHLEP

In the case of `S=C=NCCc1ccccc1` [PHENETHYLISOTHIOCYANATE], the EC50 [1] is reported as 10 µM.
Compound `C=CCSCC=C` [DIALLYL SULFIDE] has an EC50 [2] of 254 µM.
Compound `CCOC(=O)C1=C(C)NC(C)=C(C(=O)OC)C1c1cccc([N+](=O)[O-])c1` (stereo not drawn) [NITRENDIPINE] has an EC50 [3] of 3.8 µM.
`CC(C)c1ccc(NC(=O)Cc2cccc3c2C(=O)N(C)C3=O)cc1` gave an inhibition [4] of 18% and an inhibition [5] of 21%.
`CCCCC[C@H](O)/C=C/[C@H]1C=CC(=O)[C@@H]1C/C=C\CCCC(=O)O` [PROSTAGLANDIN A2] was tested, and the EC50 [1] was 24 µM.
`CCc1ccc(-c2csc(NC(=O)Cn3cnc4c3c(=O)n(C)c(=O)n4C)n2)cc1` showed an IC50 [6] of less than 1000 nM.
Work on `Cn1c(=O)c2c(ncn2CC(=O)Nc2nc(-c3ccccc3F)cs2)n(C)c1=O` yielded an IC50 [6] of less than 1000 nM.
`Cn1c(=O)c2c(ncn2CC(=O)Nc2nc(-c3cccc(F)c3)cs2)n(C)c1=O` showed an IC50 [6] of less than 1000 nM.
`CCCCC[C@H](O)/C=C/[C@H]1C=CC(=O)[C@@H]1CCCCCCC(=O)O` [PROSTAGLANDIN A1] was tested, and the EC50 [1] was 15.1 µM.
`CCC(CC)CN1C(=O)/C(=C/C(=O)N2CCOCC2)c2cccc(F)c21` showed an EC50 [7] of 1290 nM.
Work on `C/C=C/C=O` [CROTONALDEHYDE] yielded an EC50 [1] of 16 µM.
Compound `COC(=O)c1cccc(CN2C(=O)/C(=C/C(N)=O)c3ccccc32)c1` has an EC50 [7] of 1200 nM.
In the case of `CO/C(O)=C1\C(C)=NC(C)=C([N+](=O)[O-])[C@H]1c1ccccc1C(F)(F)F`, the EC50 [3] is reported as 41.5 µM.
Work on `COC(=O)C1=C(C)NC(C)=C([N+](=O)[O-])C1c1ccccc1C(F)(F)F` (stereo not drawn) yielded an EC50 [3] of 32.7 µM.
With `O=C1NC(c2cccc([N+](=O)[O-])c2)=CCN1c1ccccc1O` [ICILLIN] the EC50 [8] was 100 µM and the EC50 [9] was 60 nM.
Work on `CCCCCc1cc(O)c2c(c1C(=O)O)OC(C)(C)[C@@H]1CCC(C)=C[C@@H]21` [TETRAHYDROCANNABINOL ACID] yielded an EC50 [10] of 240 nM.
`CCOc1ccccc1-c1csc(NC(=O)Cn2cnc3c2c(=O)n(C)c(=O)n3C)n1` was tested, and the IC50 [6] was less than 1000 nM.
`C=CCSSCC=C` gave an EC50 [2] of 7.55 µM and an EC50 [1] of 125 µM.
In the case of `C=C(C)[C@@H]1CCC(C)=C[C@H]1c1c(O)cc(CCCCC)cc1O` [CANNABIDIOL], the EC50 [10] is reported as 96 nM.
Compound `CC(C)=CCC/C(C)=C/CC/C(C)=C/CSc1ccccc1C(=O)O` [SALIRASIB] has an EC50 [2] of 5 µM.
In the case of `CN1C(=O)c2cccc(CC(=O)Nc3nc(-c4ccc(Cl)cc4)cs3)c2C1=O`, the inhibition [4] is reported as 39%, the inhibition [5] is reported as 93% and the IC50 [11] is reported as 500 nM.
`Cn1c(=O)c2c(ncn2CC(=O)Nc2nc(-c3cccc(Cl)c3)cs2)n(C)c1=O` showed an IC50 [6] of less than 1000 nM.
With `CCCCC/C=C/C=C1/C(=O)C=C[C@@H]1C/C=C\CCCC(=O)O` the EC50 [1] was 5.6 µM.
`CN1C(=O)c2cccc(CC(=O)Nc3nc(-c4cc(F)c(OC(F)F)c(F)c4)cs3)c2C1=O` was tested, and the inhibition [4] was 92% and the inhibition [5] was 99%.
`S=C=NCc1ccccc1` [BENZYL ISOTHIOCYANATE] was tested, and the EC50 [1] was 0.319 µM.
Work on `O=C(O)/C=C1/C(=O)N(CC2CCC2)c2c(F)cccc21` yielded an EC50 [7] of 1160 nM.
Work on `CN1C(=O)c2cccc(CC(=O)Nc3nc(-c4ccc(I)cc4)cs3)c2C1=O` yielded an inhibition [4] of 76%, an inhibition [5] of 95% and an IC50 [11] of less than 250 nM.
Work on `O=C(O)/C=C1/C(=O)N(CC2CCCC2)c2c(F)cccc21` yielded an EC50 [7] of 510 nM.
In the case of `CC(C)CN1C(=O)/C(=C/C(=O)O)c2cccc(F)c21`, the EC50 [7] is reported as 830 nM.
With `C=CCSSSCC=C` [ALLITRIDIN] the EC50 [2] was 0.49 µM.
`CCC(=N\O)/C(C)=C/c1ccc(C(F)(F)F)nc1` showed an IC50 [12] greater than 100 µM.
`CO/C(O)=C1\C(C)=NC(C)=C([N+](=O)[O-])[C@@H]1c1ccccc1C(F)(F)F` showed an EC50 [3] of 20.8 µM.
With `NC(=O)c1cccc(-c2cccc(OC(=O)NC3CCCCC3)c2)c1` [URB-597] the EC50 [8] was 24.5 µM.
With `COC(=O)C1=C(C)NC(C)=C(C(=O)OC)C1c1ccccc1[N+](=O)[O-]` [NIFEDIPINE] the EC50 [3] was 0.4 µM.
Compound `O=C(O)/C=C1/C(=O)N(Cc2ccccc2)c2ccc(F)cc21` has an EC50 [7] of 4450 nM.
Work on `Cn1c(=O)c2c(ncn2CC(=O)Nc2nc(-c3ccc(Br)cc3)cs2)n(C)c1=O` yielded an IC50 [6] of less than 1000 nM.
With `Cc1ccc(N=C=O)cc1N=C=O` [TOLUENE DIISOCYANATE] the EC50 [8] was 10 µM.
`C=C(C)C1CC=C(C=O)CC1` (stereo not drawn) was tested, and the EC50 [1] was 41 µM.
In the case of `CCCCC(CC)C1NC(=O)N(SC(Cl)(Cl)Cl)C1=O` (stereo not drawn) [CHLORDANTOIN], the EC50 [2] is reported as 3 µM.
Work on `CC1(C)CCC[C@]2(C)[C@@H](CC/C=C(/C=O)CC=O)[C@@H](C=O)CC[C@@H]12` [MIOGATRIAL] yielded an EC50 [2] of 0.13 µM.
